Screens: PubChem, SRMLSC
H69AR inhibit – blocks growth of human H69AR lung tumor cells; viability, % at 10 µM; hit rate 6% among 85,000; AID 598; H69AR lung tumor viability, ATP luminescence, 72 h; active compounds read low;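 active means viability at or below 40%; inactive means viability above 40%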;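 further: multidrug resistant small cell line overexpressing MRP-1 efflux transporter; 100% = mean luminescence of untreated control wells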
HCT116 bCat-KO – beta-catenin-lacking colon tumor cell growth suppression | HCT116 beta-catenin knockout viability, CellTiter-Glo, 60 h; active compounds read low | viability, % at 10 µM | hit rate 1.5% among 140,000;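 active means viability at or under a set limit, the compound median less 4 SD, cut at about 6% in these data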;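 further: 0% = Hyamine 1622 control at 20 µM and 100% = untreated cell control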
Fibroblast inh – blocks proliferation of human lung fibroblasts | LL 47 human lung fibroblast viability, ATP luminescence; active compounds read low | viability, % at 10 µM | hit rate 1.1% among 85,000;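 active means viability at or below 50% in the single dose screen; inactive means viability above 50%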;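 further: compound exposure lasted 72 h before the ATP readout; 100% = median luminescence of untreated cell-only wells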
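Material: human lung fibroblast line LL 47, low passage; Evaluation: viability percentage against median untreated-cell control; Buffer or medium: 15% FBS in IMEM; Incubation: 72 h compound exposure at 37 °C after overnight plating; Dosing: 0.1% DMSO in all compound wells; Measured by: CellTiter-Glo luminescence.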
HUVEC prolif 384 – human endothelial cell proliferation inhibition; HUVEC proliferation, CellTiter-Glo luminescence, 72 h; active compounds read low; viability, % at 10 µM (by protocol); hit rate 1.1% among 86,000; AID 648;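 active means viability at or below 30%; inactive means viability above 30%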;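 further: 100% = median luminescence of DMSO-only cell control wells on each plate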
HCT116 PTEN-null – suppresses growth of cells with PTEN deletion; HCT116 PTEN-null viability, CellTiter-Glo, 60 h; active compounds read low; viability, % at 10 µM; hit rate 1.2% among 140,000; AID 827;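 active means viability at or below a set limit, 4 SD under the median of all tested compounds, cut at about 3.7% in these data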;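 further: PTEN knockout HCT116 line with beta catenin targeted HCT116 as companion control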
Numbers without * were called inactive; · = no result given. The entries come from a sample that favours hits as a whole.

SMILES | H69AR inhibit | HCT116 bCat-KO | Fibroblast inh | HUVEC prolif 384 | HCT116 PTEN-null
COc1ccc(C(=O)COC(=O)CN2C(=O)C3C4C=CC(C5CC45)C3C2=O)cc1 (stereo not drawn) | · | 98 | · | · | 99
CCn1c(=N)c(C(=O)NC)cc2c(=O)n3cccc(C)c3nc21 | 75 | · | 93 | 92 | ·
Cc1c(NC(=O)C(C)OC(=O)c2ccc(Cl)nc2)c(=O)n(-c2ccccc2)n1C (stereo not drawn) | · | 94 | · | · | 102
O=C(COC(=O)C1CCN(S(=O)(=O)c2ccc3c(c2)OCCO3)CC1)Nc1ccc(C(F)(F)F)cc1 | · | 81 | · | · | 84
Cc1cc(C)n(-c2nc(NCC(C)O)c3c4c(sc3n2)CCCC4)n1 (stereo not drawn) | 107 | 22 | 86 | 84 | 30
O=C(c1ccccc1)c1nn(-c2ccc(Cl)cc2)c(=O)cc1C(F)(F)F | · | 2.2* | · | · | 1.7*
COc1cccc(-c2cc(C(=O)Nc3cc(OC)c(OC)c(OC)c3)no2)c1 | 17* | 33 | 75 | 50 | 24
Clc1ccc(C(c2nnnn2CCc2ccccc2)N2CCSCC2)cc1 (stereo not drawn) | 81 | 75 | 99 | 114 | 80
CCN(CC)c1ccc(C(=O)n2cnc3ccccc32)cc1 | 21* | 66 | 88 | 75 | 62
Oc1ccccc1/C=N/Nc1nccnc1Cl | 43 | 9 | 32* | 59 | 6
CCOC(=O)C1=C(Cc2ccc(Cl)cc2)C(=O)c2ccccc2C1=O | 1.9* | 69 | 75 | 21* | 76
c1ccc(C2=Nn3c(nnc3-c3ccncc3)SC2)cc1 | 81 | 72 | 106 | 77 | 71
Cc1cccc(C(C)C)c1NC(=O)C1CN(S(=O)(=O)c2ccccc2)CCN1S(=O)(=O)c1ccccc1 (stereo not drawn) | · | 83 | · | · | 94
Cc1cc(NC(=O)CSc2nc3c(c(=O)n2-c2ccc(Br)cc2)SCC3)no1 | 20* | 46 | 49* | 53 | 9
Cc1nc2cc(N3CCCCC3)c(NC(=O)c3ccncc3)cc2c(=O)n1Cc1ccccc1 | · | 4.4* | · | · | 4
Cn1c(C(=O)OCC(=O)NCc2ccco2)cc2sccc21 | 82 | 100 | 97 | 74 | 94
Cc1c(-c2ccccc2)oc2c(C(=O)OCC(=O)Nc3ccc(C(N)=O)cc3)cccc2c1=O | · | 101 | · | · | 105
O=C(CSc1ncc(-c2ccc(F)cc2)n1Cc1ccco1)Nc1ccc2c(c1)OCO2 | 25* | 65 | 101 | 63 | 69
CC(C)c1nc(SCc2c(F)cccc2Cl)c2c(=O)n(C)c(=O)n(C)c2n1 | 38* | 3.5* | 83 | 56 | 3.7*
Brc1ccc2c(c1)C(C1=NCCN1)c1ccccc1CS2 (stereo not drawn) | · | 18 | · | · | 21
COc1ccc(-n2ncc3c(NCc4ccc5c(c4)OCO5)ncnc32)cc1 | 6.2* | 88 | 68 | 66 | 86
Cc1c(NC(=S)NC(=O)c2cc3ccccc3o2)c(=O)n(-c2ccccc2)n1C | · | 94 | · | · | 94
N#CC1=C2SCC(O)(c3ccccc3)N2C(=O)CC1c1ccccc1 (stereo not drawn) | 24* | 20 | 47* | 40 | 23
CCSc1nc(N)c(C#N)c(-c2ccco2)c1C#N | 32* | 87 | 84 | 80 | 86
Cc1cc(=O)oc2cc(OCC(=O)N3CC(C)OC(C)C3)ccc12 (stereo not drawn) | 93 | 92 | 104 | 94 | 102
SMILES | H69AR inhibit | HCT116 bCat-KO | Fibroblast inh | HUVEC prolif 384 | HCT116 PTEN-null
CCN1CCN(c2cc(C)c3cc(NC(=O)c4ccc5c(c4)OCO5)ccc3n2)CC1 | · | 12 | · | · | 35
COc1ccc2c(c1)c(=O)oc1cc(OCC(=O)NC3CCCCC3)ccc12 | 19* | 95 | 105 | 66 | 80
COc1cccc2[nH]c3c(N4CCN(Cc5ccc6c(c5)OCO6)CC4)ncnc3c12 | 40* | 71 | 97 | 61 | 70
CCOC(=O)c1c(NC(=O)C2COc3ccccc3O2)sc2c1CC(C)(C)NC2(C)C (stereo not drawn) | · | 2.3* | · | · | 0.7*
COc1ccccc1NC(=O)CSC(N)=O | 28* | 97 | 89 | 56 | 99
CN(C)S(=O)(=O)c1ccc(Cl)c(NC(=O)COC(=O)c2cc(-c3ccccc3)nc3ccccc23)c1 | · | 98 | · | · | 100
CCOc1cc(CNCCO)cc(Br)c1OCc1ccc(Cl)cc1Cl | · | 1.4* | · | · | 1.5*
CC1CCN(c2cc(N3CCN(C(=O)c4ccc(F)c(F)c4)CC3)c([N+](=O)[O-])cc2F)CC1 | · | 69 | · | · | 65
O=C(NC(=S)N1CCN(c2ccc(C(F)(F)F)cc2[N+](=O)[O-])CC1)c1cccs1 | · | 57 | · | · | 71
Clc1cccc(Cl)c1COn1nnc2ccccc21 | 35* | 14 | 63 | 41 | 19
CCOc1ccc(C(=O)Nc2ccc(NC(=O)c3ccco3)c(Cl)c2)cc1Br | · | 70 | · | · | 53
COc1cc(-c2nc(-c3ccc(NC(=O)c4ccc(Br)o4)cc3)no2)cc(OC)c1OC | 4.5* | 24 | 92 | 32 | 19
COC(=O)COc1ccc(S(=O)(=O)Nc2ccc3c(c2)OCCO3)cc1Cl | 83 | 99 | 24* | 28* | 103
Cc1ccc(C=Nc2ccccc2C(N)=O)cc1 | 22* | 27 | 54 | 55 | 24
Cc1ccc(-n2c3c(c(=O)[nH]c2=O)C(NS(=O)(=O)c2ccc(Cl)cc2)(C(F)(F)F)C(=O)N3)cc1 (stereo not drawn) | · | 86 | · | · | 86
C/C(=N\NC(=O)c1cccc(Cl)c1)C1C(=O)c2ccccc2C1=O | · | 72 | · | · | 61
C=CCn1c(SCC(=O)c2c(N)n(CCC)c(=O)n(C)c2=O)nc2sc(CC)cc2c1=O | 7.7* | 41 | 46* | 83 | 36
COc1cccc(C(=O)NN/C(C)=C/C(=O)C(F)(F)C(F)(F)C(F)(F)F)c1 | · | 62 | · | · | 64
COc1ccc(N(C(=O)CCl)C(C(=O)NCCc2ccccc2)c2cccs2)cc1 (stereo not drawn) | · | 1.6* | · | · | 0.7*
CC(=O)NC1=C(C#N)C(c2ccccc2)c2c(ccc3ccccc23)O1 (stereo not drawn) | · | 45 | · | · | 43
CC(SCC(=O)NC12CC3CC(CC(C3)C1)C2)C(=O)O (stereo not drawn) | · | 82 | · | · | 84
Cc1ccc(-c2nn3c(C)nnc3s2)cc1NC(=O)c1ccc(Br)o1 | 85 | 85 | 103 | 79 | 86
Fc1ccc(-c2csc(/C=C/c3ccc4c(c3)OCO4)n2)cc1 | · | 103 | · | · | 101
COc1cc(-c2nnc3n2N=C(c2ccccc2)CS3)cc(OC)c1OC | 19* | 13 | 52 | 49 | 10
COc1ccccc1C1c2c(oc3ccc(Cl)cc3c2=O)C(=O)N1c1cc(C)on1 (stereo not drawn) | 40* | · | 36* | 42 | ·
N#C/C(=C\Nc1ccc2c(c1)OCCO2)c1nc(-c2ccccc2)cs1 | · | 56 | · | · | 58
CCCN(CCC)S(=O)(=O)c1ccc(C(=O)Nc2nc3c(s2)CCc2ccccc2-3)cc1 | · | 3.1* | · | · | 2.9*
c1ccc(-n2nnnc2Sc2ncnc3sc4c(c23)CCCC4)cc1 | · | 4.5* | · | · | 4
